Screening results deposited in PubChem BioAssay by Johns Hopkins Ion Channel Center.
This is a sample that favours compounds with a hit; in the whole collection about 3.7% have one here.
hERG protect: shields human hERG channel from block by proarrhythmic agents | Q12809 | CHO-hERG, FluxOR thallium flux, dofetilide IC70 present | activation (rescue from dofetilide block), less the hit threshold, % at 10 µM | 0.51% of 310,000 active | AID 1511;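 active means activation above the mean of controls blocked by dofetilide plus 5 SD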;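 further: thallium influx through hERG after potassium depolarization seen as dye fluorescence rise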
KCNK9 inh: inhibitors of human KCNK9 two-pore domain potassium channel | Q9NPC2 | HEK293 KCNK9, FluxOR thallium flux fluorescence; hits give low values | B-score at 10 µM | 1.2% of 310,000 active | AID 488922;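 active means ratio B-score over 3 SD below the library mean, with starting fluorescence within 5 SD of its mean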;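 further: negative B-score means less thallium flux so channel inhibition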
KCNQ1 act: potentiates or activates the human KCNQ1 potassium channel. B-score at 10 µM. P51787. 0.35% of 310,000 active. CHO-K1 KCNQ1, thallium flux FluxOR fluorescence; hits give high values;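 active means fluorescence ratio B-score, a plate-corrected score, at least three library SD, with initial intensity B-score within 5 SD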
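Doses: Single concentration per compound, DMSO matched to controls | Test system: KCNQ1-transfected CHO-K1 cells | Timing: 90 min dye loading and 20 min compound exposure, both at room temperature | Measured by: Kinetic FluxOR thallium fluorescence, 10-s 1-Hz baseline, 110-s post-stimulus read | Medium: Assay buffer with matched DMSO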
KCNK3 block: human KCNK3 channel inhibition, primary screen; O14649; CHO-KCNK3 thallium flux, FluxOR fluorescence; hits give low values; B-score at 10 µM; 0.84% of 340,000 active; AID 602410;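 active means B-score under library mean minus 4 SD, starting fluorescence ratio at most library mean plus 5 SD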;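 further: more negative B-score means stronger inhibition of thallium flux through KCNK3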
Kir21 block: Kir2.1 (mouse) channel inhibition | P35561 | HEK293-Kir2.1, FluxOR thallium flux fluorescence; hits give low values | B-score at 10 µM | 0.85% of 310,000 active;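 active means fluorescence ratio B-score at or below minus 3 SD of library scores, with starting-brightness B-score within 2 SD, cut at about -4.2 in these data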;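 further: channel flux triggered by added potassium and thallium sulfate stimulus; B-score of peak minus minimum fluorescence over baseline after thallium stimulus; more negative B-score means stronger Kir2.1 block with less thallium influx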
Target sequence (P35561 whole entry, looked up): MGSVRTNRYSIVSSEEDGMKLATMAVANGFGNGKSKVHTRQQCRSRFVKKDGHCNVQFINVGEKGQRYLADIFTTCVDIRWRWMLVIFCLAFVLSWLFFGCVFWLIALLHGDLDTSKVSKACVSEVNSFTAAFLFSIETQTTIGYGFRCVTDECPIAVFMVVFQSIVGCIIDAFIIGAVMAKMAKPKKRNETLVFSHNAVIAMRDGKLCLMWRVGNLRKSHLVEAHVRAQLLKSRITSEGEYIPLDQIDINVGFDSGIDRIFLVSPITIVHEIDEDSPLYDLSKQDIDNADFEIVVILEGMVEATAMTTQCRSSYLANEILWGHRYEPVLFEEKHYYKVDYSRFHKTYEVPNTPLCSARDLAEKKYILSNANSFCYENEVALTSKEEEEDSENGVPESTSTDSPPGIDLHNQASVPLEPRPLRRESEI
KCNQ1 block: inhibitors of human KCNQ1 potassium channel. CHO-K1 KCNQ1, FluxOR thallium flux fluorescence; hits give high values. B-score at 10 µM. 1.3% of 310,000 active. AID 2642;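 active means compounds whose thallium flux B-score, printed positive for inhibition, exceeds three library SD while starting fluorescence stays within three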;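 further: channel opened by potassium depolarization with thallium stimulus after 20 min compound exposure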
An asterisk follows results filed as active; i = inactive; x = not tested or not shown.

SMILES | hERG protect | KCNK9 inh | KCNQ1 act | KCNK3 block | Kir21 block | KCNQ1 block
COc1ccccc1NC(=O)NS(=O)(=O)c1ccc(C)cc1 | -12 | i | i | i | -0.12 | i
Cc1nc2ccccc2c(=O)n1N(c1ccccc1)c1ccccc1 | -17 | i | i | i | 0.4 | i
Cc1[nH]c2ccccc2c1C(=O)CN1CC(C)OC(C)C1 (centres undefined) | -17 | i | i | x | 0.02 | i
COC(=O)[C@]1(C)N[C@H](CN(C)C(=O)c2ccc(C)cc2)[C@@H]2C(=O)N(Cc3ccccc3)C(=O)[C@@H]21 | x | x | x | i | x | x
COc1cccc(C(=O)Nc2ccc(-c3nnc(-c4ccco4)o3)cc2)c1 | -6 | i | i | i | -0.24 | i
Cc1cccc(-n2ncc3c(N(C)Cc4ccccc4)ncnc32)c1 | -9 | i | i | -11* | -0.74 | i
CC(C)(C)c1nc(SCC(=O)NCc2cccs2)c2ccccc2n1 | -20 | i | i | i | -2 | i
N#C/C(=N\Nc1cccc([N+](=O)[O-])c1)C(=O)c1ccc(Br)cc1 | -24 | i | i | i | -2.3 | 8*
Cc1sc(NC(=O)c2ccco2)c(C(c2ccccc2)N2CCC(C)CC2)c1C (centres undefined) | -13 | -7* | i | i | -0.67 | i
CCc1ccc2c(c1)c(N=NC1=NC(=O)CS1)c(O)n2CC | 7.7* | i | 16* | i | 0.01 | i
CCN(CC)S(=O)(=O)c1cccc(C(=O)NC2CCCCC2)c1 | -12 | i | i | i | 0.1 | i
O=C(N/N=C/c1ccncc1)c1cccs1 | -8 | i | i | i | -0.09 | i
COc1cc(NC(=O)c2ccc(F)cc2)c(OC)cc1NC(=O)CN1CCOCC1 | -7 | i | i | i | 0 | i
O=S(=O)(NCCc1ccccc1)c1ccc(Br)s1 | -6 | i | i | i | -4.2* | i
CCC(C)[C@H](NS(=O)(=O)c1ccc(C)cc1)C(=O)N1CCC(C(=O)N2CCC(C(N)=O)CC2)CC1 (some centres undefined) | -7 | i | i | i | 0.78 | i
C/C(=N\Nc1nc2c(s1)CCCC2)c1ccc(Cl)cc1 | -6 | i | i | i | 0.02 | 6*
COc1cc(/C=C2\SC(c3ccccc3)=NC2=O)cc(Cl)c1O | -8 | i | i | -10* | 2 | i
CC1CCCN(c2nc3ccccc3nc2C(C#N)S(=O)(=O)c2cccs2)C1 (centres undefined) | -5 | i | i | i | -0.3 | i
Cc1ccc(C(=O)c2cc(C)sc2NC(=O)CN2CCN(C(=O)c3ccco3)CC2)cc1 | -20 | i | i | i | 0.15 | 9*
N#CCC(=O)N/N=C/c1c2ccccc2cc2ccccc12 | -10 | i | i | i | 0.89 | i
Cc1ccnc(N2C(=O)c3cccc4c([N+](=O)[O-])ccc(c34)C2=O)c1 | -13 | i | i | i | -1 | 7*
C[C@H](NC(=O)c1nc[nH]c1C(=O)NC(c1ccccc1)c1ccccc1)C(=O)OC(C)(C)C | -9 | -7* | i | i | -0.92 | i
O=C(COC(=O)c1ccc(Br)cc1)NCCN1C(=O)CSC1=O | 7.3* | i | i | i | -0.06 | i
Cc1cccc(CSc2nnc([C@@H]3CCCN3C(=O)OC(C)(C)C)o2)c1 | -14 | i | i | i | -6* | i
CCN1C(=O)/C(=C/c2ccc(C)s2)NC1=S | 10* | i | 10* | i | -0.11 | i
SMILES | hERG protect | KCNK9 inh | KCNQ1 act | KCNK3 block | Kir21 block | KCNQ1 block
COc1ccc(C2=NN(C(=O)CN3CCCCC3)C(c3ccc(C)cc3)C2)cc1 (centres undefined) | -10 | i | i | i | -1.6 | 6*
CCOC(=O)c1cc(-c2nnc(-c3ccc(Oc4ccccc4)cc3)o2)c(C)nc1C | -23 | i | i | -10* | -0.91 | i
CCc1ccc(OCC(=O)N/N=C/c2cc([N+](=O)[O-])ccc2N2CCCCCC2)cc1 | -9 | -6.7* | i | i | 1.7 | i
O=C(NNC(=O)c1ccccc1-n1cccc1)c1ccc(Cl)cc1 | -10 | i | i | i | 0.16 | i
Cc1sc2ncnc(N3CCC(C(=O)Nc4ccccc4C(C)(C)C)CC3)c2c1C | -11 | i | i | i | 0.46 | i
COC(=O)c1cc(=O)n(-c2ccccc2)c(=Nc2ccccc2)s1 | -10 | i | i | i | -0.55 | i
CCc1nnc(SCC(=O)NC2CC2)n1CC | -7 | i | i | i | -0.34 | i
COc1ccc(NC(=O)CN2CCN(C3c4ccccc4-c4ccccc43)CC2)cc1 | -15 | i | 8* | i | 0.01 | i
O=C(O)Cn1c(=O)c(F)cn(C2CCCO2)c1=O (centres undefined) | -14 | i | i | i | -2.1 | i
CC1CCCC(C)N1C(=O)COC(=O)Cc1c[nH]c2ccccc12 (centres undefined) | -14 | i | i | i | -2.4 | i
Cc1cc(C(=O)N/N=C/c2cccnc2)cs1 | -9 | i | i | i | -0.02 | i
COc1ccc(Cl)cc1NC(=O)CN(C)C(=O)c1cc2c(F)cccc2s1 | x | x | x | -8.8* | x | x
O=c1c(C=NCCN2CCNCC2)c(-c2ccccc2)[nH]n1-c1ccc([N+](=O)[O-])cc1 | -18 | i | i | x | -5.4* | i
CC1c2cccn2CCN1S(=O)(=O)c1ccccc1 (centres undefined) | x | x | x | i | x | x
CCN1C(=O)/C(=C\c2cccn2-c2ccc([N+](=O)[O-])cc2)N(CC)C1=S | 0 | i | i | i | 0 | i
C=CCn1c(O)c(N=NC(=S)Nc2ccccc2F)c2ccccc21 | 102* | i | 48* | i | -2.6 | i
Cc1c(N=Cc2cc3c(cc2Cl)OCO3)c(=O)n(-c2ccccc2)n1C | -6 | i | i | i | 1.7 | i
Cc1nn(-c2ccccc2)c(C)c1/C=N/NC(=O)c1cccs1 | -7 | -7.8* | i | i | -0.22 | i
CCOc1ccc(OCCOCCN2CCc3ccccc3C2)cc1 | -9 | i | i | i | -4.2* | i
OC(C[n+]1ccccc1)c1ccccc1 (centres undefined) | -7 | i | i | i | 0.74 | i
CC(C)CN(C(=O)c1ccc(-n2cncn2)c([N+](=O)[O-])c1)C1CCS(=O)(=O)C1 (centres undefined) | -10 | i | i | i | 1.3 | i
